Test results reported in ChEMBL document CHEMBL4000155, “Synthesis and Antileukemic Activities of Piperlongumine and HDAC Inhibitor Hybrids against Acute Myeloid Leukemia Cells” (J Med Chem, 2016).
Activity calls are given as the source filed them. The rule behind the calls is not given here.

How the values were obtained:
Homo sapiens = organism: Homo sapiens; conditions: at 1 µM
MCF-10A = experiment: Cytotoxicity against human MCF10A cells assessed as decrease in cell viability at 0.5 to 5 uM after 24 hrs by MTT assay; assay type: cell-based
Outline: (§1)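 MCF-10A (DMEM/F12, 5% horse serum, hydrocortisone, cholera toxin, insulin, EGF) and U937 (RPMI 1640, 10% FBS) were exposed to 0.5–5 μM, alone or PL+SAHA 1:1, for 24 h. MTT 0.05 mg/mL, 3 h at 37 °C, DMSO solubilization, A570. Viability given as mean ± SD of four to six independent experiments. DMSO <0.1% vehicle control.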

U-937 [1] = experiment: Cytotoxicity against p53 null human U937 cells assessed as decrease in cell viability at 0.5 to 5 uM after 24 hrs by MTT assay; assay type: functional, cell-based
Outline: as §1

[2] = Chemical stability of the compound in pH 7.4 phosphate buffer at 50 uM incubated up to 4 hrs in presence of GSH by HPLC analysis; assay type: physicochemical; conditions: pH 7.4, 4 h
Outline: (§2)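 Compound at 50 μM incubated with or without 5 mM GSH in phosphate buffer pH 7.4 at 37 °C for up to 4 h. Mixtures analysed by HPLC with water/0.1% formic acid/10% methanol versus 0.1% formic acid in acetonitrile, 0.5 mL/min, 10–80% B gradient over 18 min.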

U-937 [3] = experiment: Induction of apoptosis in p53 null human U937 cells at 2 uM after 24 hrs by annexin V-FITC/PI staining based flow cytometry; assay type: functional
Outline: (§3)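 Human U937 AML cells (p53 null) in RPMI 1640 with 10% FBS, 2 mM L-glutamine, penicillin/streptomycin, 37 °C, 5% CO2. Exposed 24 h to compound alone or with SAHA; vehicle DMSO < 0.1% v/v. Annexin V-FITC/PI staining and flow cytometry, reported as % Annexin V+ cells. Three independent experiments in triplicate; one representative shown. EC50 taken as concentration giving 50% Annexin V+ cells versus vehicle.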

[4] = Chemical stability of the compound in pH 7.4 phosphate buffer at 50 uM incubated up to 4 hrs in absence of GSH by HPLC analysis; assay type: physicochemical; conditions: pH 7.4, 4 h
Outline: as §2

U-937 [5] = experiment: Induction of apoptosis in p53 null human U937 cells assessed as caspase 3 cleavage at 0.25 to 0.5 uM after 24 hrs by Western blot analysis; assay type: functional, cell-based
Outline: (§4)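 U937 cells exposed for 24 h. Lysates with protease/phosphatase inhibitors were separated by SDS-PAGE, transferred to PVDF and probed for PARP and cleaved caspase-3, with β-actin as loading control.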

AML [6] = experiment: Induction of apoptosis in patient derived AML cells assessed as PARP-1 cleavage at 0.25 to 2 uM after 24 hrs by Western blot analysis; assay type: functional, cell-based; conditions: Homo sapiens
Outline: (§5)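 Primary AML patient cells, Ficoll-Hypaque purified and grown in RPMI 1640/20% FBS with ITS and 5637 supernatant. Exposed 24 h; whole-cell lysates prepared with protease/phosphatase inhibitors, run on SDS-PAGE, blotted to PVDF and probed for PARP and cleaved caspase-3.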

U-937 [7] = experiment: Induction of apoptosis in p53 null human U937 cells assessed as PARP-1 cleavage at 0.25 to 0.5 uM after 24 hrs by Western blot analysis; assay type: functional, cell-based
Outline: as §4

U-937 [8] = experiment: Induction of apoptosis in p53 null human U937 cells at 0.25 uM after 24 hrs by annexin V-FITC/PI staining based flow cytometry; assay type: functional
Outline: (§6)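 Cells treated 24 h, single agents or SAHA+PL at 1:1 (each drug at the stated concentration). Annexin V-FITC/PI kit staining, then flow cytometry, reported as % Annexin V+ cells. Three independent experiments in triplicate, with data from one representative experiment. DMSO <0.1% vehicle control.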

AML [9] = experiment: Induction of apoptosis in patient derived AML cells assessed as caspase 3 cleavage at 0.25 to 2 uM after 24 hrs by Western blot analysis; assay type: functional, cell-based; conditions: Homo sapiens
Outline: as §5

AML [10] = experiment: Induction of apoptosis in patient derived AML-91 cells after 24 hrs by annexin V-FITC/PI staining based flow cytometry; assay type: functional, cell-based; conditions: Homo sapiens
Outline: (§7)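 Primary AML samples purified by Ficoll-Hypaque density centrifugation and cultured in RPMI 1640 with 20% FBS, ITS and 20% 5637 bladder cancer cell supernatant as a GM-CSF source. Treated 24 h, then Annexin V-FITC/PI flow cytometry as % Annexin V+. Single experiment in triplicate.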

U-937 [11] = experiment: Induction of apoptosis in p53 null human U937 cells at 1 uM after 24 hrs by annexin V-FITC/PI staining based flow cytometry; assay type: functional
Outline: as §6

U-937 [12] = experiment: Induction of apoptosis in p53 null human U937 cells at 0.5 uM after 24 hrs by annexin V-FITC/PI staining based flow cytometry; assay type: functional
Outline: as §6

AML [13] = experiment: Induction of apoptosis in patient derived AML-92 cells after 24 hrs by annexin V-FITC/PI staining based flow cytometry; assay type: functional, cell-based; conditions: Homo sapiens
Outline: as §7

U-937 [14] = experiment: Induction of apoptosis in p53 null human U937 cells at 0.25 to 0.5 uM preincubated with NAC for 3 hrs followed by compound addition measured after 24 hrs by annexin V-FITC/PI staining based flow cytometry; assay type: functional, cell-based
Outline: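 U937 cells preincubated 3 h with 3 mM NAC or vehicle, washed with PBS, then drug-treated 24 h. Annexin V-FITC/PI staining by flow cytometry, reported as % Annexin V+.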

U-937 [15] = experiment: Induction of apoptosis in p53 null human U937 cells at 2 uM preincubated with NAC for 3 hrs followed by compound addition measured after 24 hrs by annexin V-FITC/PI staining based flow cytometry; assay type: functional, cell-based
Outline: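 U937 cells preincubated 3 h with 3 mM NAC or vehicle and washed with PBS to remove excess NAC. Then drug alone or with SAHA for 24 h. Apoptosis scored as % Annexin V+ by Annexin V-FITC/PI flow cytometry; vehicle DMSO < 0.1% v/v.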

[16] = Antiproliferative activity against human CMS cells after 72 hrs by MTT assay; assay type: functional, cell-based
Outline: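 AML cell lines grown in RPMI 1640 with 10% FBS (20% for MOLM-13), 2 mM L-glutamine and penicillin/streptomycin at 37 °C, 5% CO2. Ara-C-resistant HL-60 and CMK sublines came from stepwise cytarabine selection and were kept in 600 nM or 300 nM cytarabine respectively. Cells were treated 72 h. MTT 0.05 mg/mL, 3 h at 37 °C, DMSO solubilization, absorbance at 570 nm. IC50 given ± SEM.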

U-937 [17] = experiment: Induction of cell death in p53 null human U937 cells at 1 to 4 uM after 24 hrs by annexin V-FITC/PI staining based flow cytometry; assay type: functional
Outline: as §3

U-937 [18] = experiment: Induction of DNA damage in p53 null human U937 cells at 2 uM after 20 hrs by SYBR gold staining based alkaline comet assay; assay type: functional, cell-based
Outline: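 U937 cells treated 20 h with SAHA and PL alone or combined (16 h for hybrids). Alkaline single-cell gel electrophoresis, SYBR Gold staining, microscopy. Median % DNA in tail from 4 replicate gels ± s.e.m.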

U-937 [19] = experiment: Induction of apoptosis in p53 null human U937 cells at 0.25 to 2 uM after 24 hrs by annexin V-FITC/PI staining based flow cytometry; assay type: functional, cell-based
Outline: as §6

Compound | inhibition (Homo sapiens) | Activity (MCF-10A) | Activity (U-937 [1]) | Activity (U-937 [3]) [%] | Activity (U-937 [19]) | also measured
COc1cc(C(=O)N2CCC=C(Cl)C2=O)cc(OC)c1OCCCCCCC(=O)NO | Active | Non-Toxic | Active | 40 | – | Stability [2]: Unstable
COc1cc(/C=C/C(=O)N2CCC=C(Cl)C2=O)cc(OC)c1OCCCCCCC(=O)NO | Active | Toxic | Active | 100 | – | Stability [4]: Stable; Activity (U-937 [5]): Active; Activity (AML [6]): Active; Activity (U-937 [7]): Active; Activity (U-937 [8]): 29.9%; Activity (AML [9]): Active; Activity (AML [10]): Dose-dependent effect; Activity (U-937 [11]): 88%; Activity (U-937 [12]): 49.2%; Stability [2]: Unstable; Activity (AML [13]): Dose-dependent effect; Activity (U-937 [14]): inactive
COC(=O)CCCCCCOc1c(OC)cc(/C=C/C(=O)N2CCC=C(Cl)C2=O)cc1OC | inactive | – | – | – | – | Activity (U-937 [11]): 29.7%
COc1cc(C(=O)N2CCC=CC2=O)cc(OC)c1OCCCCCCC(=O)NO | Active | Non-Toxic | Active | 40 | – | –
O=C(CCCCCCC(=O)Nc1ccccc1)NO [VORINOSTAT] | – | Non-Toxic | – | 25 | – | Activity (U-937 [15]): inactive; IC50 [16]: 1.02 µM; Activity (U-937 [17]): Active; Activity (U-937 [18]): inactive
COc1cc(/C=C/C(=O)N2CCCCC2=O)cc(OC)c1OCCCCCCC(=O)NO | Active | – | – | – | inactive | –
COC(=O)CCCCCCOc1c(OC)cc(/C=C/C(=O)N2CCC=CC2=O)cc1OC | inactive | – | – | – | inactive | –
COc1cc(/C=C/C(=O)N2CCC(C)=CC2=O)cc(OC)c1OCCCCCCC(=O)NO | Active | – | – | – | inactive | –
